Source: ChEMBL document CHEMBL3286205, “Optimization of diaryl amine derivatives as kinesin spindle protein inhibitors” (Bioorg Med Chem, 2014)
pIC50: −log10 of the molar value. ≈ marks a conversion by molar mass, not a printed value.

Legend:
[1] = target: T1, Kinesin-like protein KIF11 (Homo sapiens, UniProt P52732); assay: Inhibition of C-terminal His-tagged KSP ATPase motor domain (unknown origin) expressed in bacteria incubated for 30 mins prior to ATP addition measured after 15 mins by luminescence assay
T1 sequence (P52732 whole entry): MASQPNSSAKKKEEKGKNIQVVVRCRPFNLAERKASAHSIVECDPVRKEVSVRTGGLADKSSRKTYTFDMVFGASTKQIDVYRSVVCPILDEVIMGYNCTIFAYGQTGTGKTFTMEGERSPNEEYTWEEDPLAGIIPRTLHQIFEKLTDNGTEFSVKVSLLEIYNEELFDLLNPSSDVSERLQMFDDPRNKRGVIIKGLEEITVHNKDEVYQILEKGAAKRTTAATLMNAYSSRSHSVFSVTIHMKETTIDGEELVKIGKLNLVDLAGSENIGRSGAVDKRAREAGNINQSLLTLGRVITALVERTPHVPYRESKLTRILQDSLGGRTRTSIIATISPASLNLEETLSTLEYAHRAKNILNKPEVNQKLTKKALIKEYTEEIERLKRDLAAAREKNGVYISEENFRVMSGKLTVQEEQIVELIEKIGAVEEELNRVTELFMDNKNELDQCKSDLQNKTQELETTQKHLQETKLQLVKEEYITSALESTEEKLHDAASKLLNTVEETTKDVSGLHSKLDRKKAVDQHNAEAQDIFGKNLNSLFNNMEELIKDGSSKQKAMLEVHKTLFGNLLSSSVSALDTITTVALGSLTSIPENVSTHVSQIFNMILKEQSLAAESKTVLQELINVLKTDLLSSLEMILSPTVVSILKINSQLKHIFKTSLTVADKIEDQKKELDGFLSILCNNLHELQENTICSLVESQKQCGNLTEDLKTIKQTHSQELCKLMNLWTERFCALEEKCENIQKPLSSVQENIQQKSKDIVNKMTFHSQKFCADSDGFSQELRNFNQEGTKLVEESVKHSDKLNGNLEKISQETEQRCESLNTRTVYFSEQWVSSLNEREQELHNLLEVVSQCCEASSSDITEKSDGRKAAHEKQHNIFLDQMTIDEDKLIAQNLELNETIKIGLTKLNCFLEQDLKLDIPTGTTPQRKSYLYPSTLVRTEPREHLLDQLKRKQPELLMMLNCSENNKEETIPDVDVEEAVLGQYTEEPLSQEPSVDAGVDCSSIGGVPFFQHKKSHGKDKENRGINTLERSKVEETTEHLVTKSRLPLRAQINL

[2] = Thermodynamic solubility of the compound in 50% EtOH/1/15 M phosphate buffer at pH 7.4 after 48 hrs by HPLC analysis; assay type: physicochemical; details: read-out: Therm_solubility
In short: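 Solid compound in 0.5 mL of 1/15 M phosphate buffer (pH 7.4) plus 0.5 mL EtOH was shaken 48 h at 25 °C and filtered. m-Cresol internal standard was added (0.05 mg/mL final), the sample diluted in DMF and analysed by HPLC-UV at 254 nm. Concentration came from the peak-area ratio against a calibration curve, corrected for dilution.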

[3] = Thermodynamic solubility of the compound in 1/15 M phosphate buffer at pH 7.4 after 48 hrs by HPLC analysis; assay type: physicochemical; details: read-out: Therm_solubility
In short: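 Solid compound in 1.0 mL of 1/15 M phosphate buffer (pH 7.4) was shaken 48 h at 25 °C and filtered. m-Cresol internal standard was added (0.05 mg/mL final), the sample diluted in DMF and run on HPLC with UV at 254 nm. Concentration came from the sample/standard peak-area ratio against a calibration curve, corrected for dilution.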

HCT-116 = assay: Antiproliferative activity against human HCT116 cells assessed as growth inhibition after 72 hrs by MTS assay; assay type: functional, cell-based; details: HCT-116, 72 h
In short: (§1)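 Media with 10% FBS at 37 °C, 5% CO2: A549 in DMEM (500 cells/well), HCT-116 in McCoy's 5A and MCF-7 in EMEM (5000 cells/well each). Cells settled 6 h, then got graded compound concentrations (0.1% final DMSO) for 72 h. After washing into phenol-red-free medium (1 h), MTS was added for 40 min and A490 read. IC50 came from mean inhibition rates of ≥3 experiments.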

MCF7 = assay: Antiproliferative activity against human MCF7 cells assessed as growth inhibition after 72 hrs by MTS assay; assay type: functional, cell-based; details: MCF7, 72 h; in short: as §1
[4] = Retention time of the compound by HPLC analysis; assay type: physicochemical
In short: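 Reverse-phase C18 HPLC (4.6 × 250 mm), eluted with a linear 30–70% MeCN gradient over 40 min in 0.1% TFA.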

A549 = assay: Antiproliferative activity against human A549 cells assessed as growth inhibition after 72 hrs by MTS assay; assay type: functional, cell-based; details: A549, 72 h; in short: as §1

| Compound | pIC50 [1] | other results |
| --- | --- | --- |
| CC(=O)Nc1ccc2c(c1)[nH]c1cc(C(F)(F)F)ccc12 | 7.07 |  |
| O=C1CCc2cc(Nc3cccc(-c4ccccc4)c3)ccc2N1 | < 5.20 |  |
| O=C1CCc2cc(Nc3cccc(C(=O)O)c3)ccc2N1 | < 5.20 |  |
| O=C1COc2ccc(Nc3cccc(C(F)(F)F)c3)cc2N1 | < 5.20 |  |
| FC(F)(F)c1ccc2c(c1)[nH]c1ccccc12 |  | solubility thermodynamic at 48 h [2]: 424 µg/mL (≈ 1800 µM); solubility thermodynamic at 48 h [3]: < 1 µg/mL |
| O=[N+]([O-])c1cccc(Nc2cccc(C(F)(F)F)c2)c1 | < 5.20 |  |
| Nc1cccc(Nc2cccc(C(F)(F)F)c2)c1 | < 5.20 |  |
| O=C1CCCc2cc(Nc3cc(C(F)(F)F)ccn3)ccc2N1 | 7.30 | solubility thermodynamic at 48 h [2]: 4820 µg/mL (≈ 15000 µM); pIC50 (HCT-116): 5.19; pIC50 (MCF7): 5.04; Retention_time [4]: 10.8 min; solubility thermodynamic at 48 h [3]: 8.07 µg/mL (≈ 25.1 µM); pIC50 (A549): 5.30 |
| O=C1CCc2cc(Nc3cccc(O)c3)ccc2N1 | < 5.20 |  |
| NC(=O)Nc1cccc(Nc2cccc(C(F)(F)F)c2)c1 | < 5.20 |  |
| O=C1COc2cc(Nc3cccc(C(F)(F)F)c3)ccc2N1 | 6.54 |  |
| Nc1cccc(Nc2ccc3c(c2)CCC(=O)N3)c1 | < 5.20 |  |
| O=C1CCc2cc(Nc3cc(C(F)(F)F)cc(C(F)(F)F)c3)ccc2N1 | < 5.20 |  |
| O=[N+]([O-])c1ccc2[nH]c3cc(C(F)(F)F)ccc3c2c1 | 7.37 |  |
| CC(C)(C)c1cccc(Nc2ccc3c(c2)CCC(=O)N3)c1 | 6.80 |  |
| O=C1CCc2cc(Nc3cccc(C(F)(F)F)c3)cc(F)c2N1 | 6.37 |  |
| O=c1[nH]c2ccc(Nc3cccc(C(F)(F)F)c3)cc2o1 | < 5.20 |  |
| O=C1CCc2cc(Sc3cccc(C(F)(F)F)c3)ccc2N1 | < 5.20 |  |
| CC(C)c1cccc(Nc2ccc3c(c2)CCC(=O)N3)c1 | 6.37 |  |
| O=C1CCc2cc(Nc3cccc([N+](=O)[O-])c3)ccc2N1 | 6.36 |  |
| O=C1CCc2c(cccc2Nc2cccc(C(F)(F)F)c2)N1 | < 5.20 |  |
| FC(F)(F)c1cccc(Nc2ccncc2)c1 | < 5.20 | solubility thermodynamic at 48 h [2]: 24000 µg/mL (≈ 101000 µM); solubility thermodynamic at 48 h [3]: 264 µg/mL (≈ 1110 µM) |
| CN1C(=O)CCc2cc(Nc3cccc(C(F)(F)F)c3)ccc21 | < 5.20 |  |
| O=C1CCc2cc(Nc3cc(C(F)(F)F)ccn3)ccc2N1 | 7.17 | solubility thermodynamic at 48 h [2]: 3510 µg/mL (≈ 11400 µM); pIC50 (HCT-116): 5.36; pIC50 (MCF7): 5.10; Retention_time [4]: 7 min; solubility thermodynamic at 48 h [3]: 6.12 µg/mL (≈ 19.9 µM); pIC50 (A549): 5.60 |
| O=C1CCc2cc(Nc3cccc(C(F)(F)F)c3)ccc2N1 | 7.35 | solubility thermodynamic at 48 h [2]: 1800 µg/mL (≈ 5880 µM); pIC50 (HCT-116): 5.05; pIC50 (MCF7): 4.96; Retention_time [4]: 24.4 min; solubility thermodynamic at 48 h [3]: < 1 µg/mL; pIC50 (A549): 5.38 |
| O=C1CCc2cc(Nc3ccccc3)ccc2N1 | < 5.20 |  |
| FC(F)(F)c1cccc(Nc2cccnc2)c1 | 5.15 | solubility thermodynamic at 48 h [2]: 14300 µg/mL (≈ 60000 µM); solubility thermodynamic at 48 h [3]: 10.8 µg/mL (≈ 45.3 µM) |

| Compound | pIC50 [1] | other results |
| --- | --- | --- |
| O=c1ccc2ccc(Nc3cccc(C(F)(F)F)c3)cc2[nH]1 | 5.34 |  |
| O=C1CCc2cc(Nc3cccc(Oc4ccccc4)c3)ccc2N1 | < 5.20 |  |
| O=C1CSc2cc(Nc3cc(C(F)(F)F)ccn3)ccc2N1 | 7.46 | solubility thermodynamic at 48 h [2]: 669 µg/mL (≈ 2060 µM); pIC50 (HCT-116): 5.59; pIC50 (MCF7): 5.55; Retention_time [4]: 13.8 min; solubility thermodynamic at 48 h [3]: 1.11 µg/mL (≈ 3.41 µM); pIC50 (A549): 5.82 |
| O=[N+]([O-])c1ccc(Nc2cccc(C(F)(F)F)c2)cc1 | 5.49 |  |
| O=C1CCc2cc(Nc3cccc(C(F)(F)F)c3)c(F)cc2N1 | 6.04 |  |
| O=C1Cc2cc(Nc3cccc(C(F)(F)F)c3)ccc2N1 | 5.44 |  |
| NC(=O)Nc1ccc(Nc2cccc(C(F)(F)F)c2)cc1 | 6.41 |  |
| COc1cccc(Nc2ccc3c(c2)CCC(=O)N3)c1 | < 5.20 |  |
| O=C1CCc2cc(Oc3cccc(C(F)(F)F)c3)ccc2N1 | 5.70 |  |
| O=C1CCCc2cc(Nc3cccc(C(F)(F)F)c3)ccc2N1 | 7.30 | solubility thermodynamic at 48 h [2]: 7390 µg/mL (≈ 23100 µM); pIC50 (HCT-116): 5.24; pIC50 (MCF7): 5.41; Retention_time [4]: 27 min; solubility thermodynamic at 48 h [3]: < 1 µg/mL; pIC50 (A549): 5.35 |
| O=C1CSc2cc(Nc3cccc(C(F)(F)F)c3)ccc2N1 | 7.29 | solubility thermodynamic at 48 h [2]: 1700 µg/mL (≈ 5240 µM); pIC50 (HCT-116): 5.17; pIC50 (MCF7): 5.19; Retention_time [4]: 28.2 min; solubility thermodynamic at 48 h [3]: < 1 µg/mL; pIC50 (A549): 5.39 |
| COC(=O)c1cccc(Nc2ccc3c(c2)CCC(=O)N3)c1 | < 5.20 |  |
| Nc1ccc(Nc2cccc(C(F)(F)F)c2)cc1 | < 5.20 |  |
| Nc1ccc2[nH]c3cc(C(F)(F)F)ccc3c2c1 | 6.26 |  |
| FC(F)(F)c1cccc(Nc2ccc3c(c2)CCC(=S)N3)c1 | 6.72 |  |
| CCc1cccc(Nc2ccc3c(c2)CCC(=O)N3)c1 | 6.09 |  |
| O=c1[nH]c2ccc(Nc3cccc(C(F)(F)F)c3)cc2s1 | 6.09 |  |
| O=C1CCc2cc(Nc3cccc(OC(F)(F)F)c3)ccc2N1 | 5.92 |  |
| O=C1CCc2cc(Sc3ccc(C(F)(F)F)cc3)ccc2N1 | < 5.20 |  |
| FC(F)(F)c1ccc2c(c1)[nH]c1cnccc12 |  | solubility thermodynamic at 48 h [2]: 472 µg/mL (≈ 2000 µM); solubility thermodynamic at 48 h [3]: < 1 µg/mL |
| O=C1CCc2cc(Oc3ccc(C(F)(F)F)cc3)ccc2N1 | < 5.20 |  |
| O=C1CCc2cc(Nc3ccccc3C(F)(F)F)ccc2N1 | < 5.20 |  |
| O=C1CCc2ccc(Nc3cccc(C(F)(F)F)c3)cc2N1 | < 5.20 |  |
| O=C1CCc2cc(Nc3ccc(C(F)(F)F)cc3)ccc2N1 | 6.48 |  |
| FC(F)(F)c1ccc2c(c1)[nH]c1ccncc12 |  | solubility thermodynamic at 48 h [2]: 1760 µg/mL (≈ 7450 µM); solubility thermodynamic at 48 h [3]: 3.16 µg/mL (≈ 13.4 µM) |
| Nc1ccc2c(c1)[nH]c1cc(C(F)(F)F)ccc12 | 6.57 |  |
